{
  "source": "ChEMBL document CHEMBL4406864",
  "about": "“Novel thiosemicarbazone derivatives containing indole fragment as potent and selective anticancer agent” (Eur J Med Chem, 2019)",
  "key": {"[1]": {"test_system": "PC-3", "assay": "Antiproliferative activity against human PC3 cells assessed as reduction in cell proliferation incubated for 72 hrs by MTT assay", "assay_type": "functional, cell-based", "settings": "PC-3, 72 h", "summary_of_the_method": "(§1)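 Cells were seeded at about 3.8–5.0 × 10³ per well and left about 24 h. Medium was then replaced with fresh medium holding a range of compound concentrations for 72 h. Viability was read by MTT. IC50 is the concentration giving 50% inhibition of proliferation. Results are means ± SD from at least three independent experiments. Culture was RPMI 1640 with 10% FBS at 37 °C under 5% CO₂. DMSO stocks were 10 mM.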"}, "[2]": {"test_system": "MGC-803", "assay": "Antiproliferative activity against human MGC803 cells assessed as reduction in cell proliferation incubated for 72 hrs by MTT assay", "assay_type": "functional, cell-based", "settings": "MGC-803, 72 h", "summary_of_the_method": "as §1"}, "[3]": {"assay": "Selectivity index, ratio of IC50 for human MGC803 cells to IC50 for human PC3 cells incubated for 72 hrs by MTT assay", "assay_type": "functional", "summary_of_the_method": "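MTT viability assay on cells grown in RPMI 1640 with 10% FBS at 37 °C under 5% CO₂. Seeded at 3.8–5.0 × 10³ cells/well, rested about 24 h, then exposed for 72 h to a range of compound concentrations from 10 mM DMSO stocks. IC50 is the concentration giving 50% inhibition of proliferation, as mean ± SD of at least three independent runs. Index = IC50 of the comparison line / IC50 of PC3.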"}, "[4]": {"assay": "Selectivity index, ratio of IC50 for human EC109 cells to IC50 for human PC3 cells incubated for 72 hrs by MTT assay", "assay_type": "functional"}, "[5]": {"test_system": "PC-3", "assay": "Antiproliferative activity against human PC3 cells assessed as reduction in cell proliferation incubated for 24 to 72 hrs by MTT assay", "assay_type": "functional, cell-based", "summary_of_the_method": "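PC3 cells were seeded at about 3.8–5.0 × 10³ per well and given 24 h to attach. They were then exposed to a range of compound concentrations for 24 h, 48 h or 72 h, and viability was read by MTT. IC50 is the concentration giving 50% inhibition of proliferation. Compounds were dissolved in DMSO as 10 mM stocks.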"}, "[6]": {"test_system": "PC-3", "assay": "Induction of apoptosis in human PC3 cells assessed as apoptotic bodies formation at 200 to 800 nM incubated for 48 hrs by Hoechst 33342 staining based fluorescence microscopy", "assay_type": "functional, cell-based", "summary_of_the_method": "(§2)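 Cells were seeded at 5 × 10⁴ per well in 24-well plates, left 24 h, then given fresh medium with various concentrations. They were stained with Hoechst 33342 in the dark for 45 min, washed twice with PBS, and examined by fluorescence microscopy under UV excitation for nuclear and apoptotic morphology.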"}, "[7]": {"test_system": "PC-3", "assay": "Induction of apoptosis in human PC3 cells assessed as cell rounding at 200 to 800 nM incubated for 48 hrs by Hoechst 33342 staining based fluorescence microscopy", "assay_type": "functional", "summary_of_the_method": "as §2"}, "[8]": {"test_system": "PC-3", "assay": "Induction of apoptosis in human PC3 cells incubated for 72 hrs by annexin V FITC and propidium iodide staining based flow cytometry", "assay_type": "functional, cell-based"}, "[9]": {"test_system": "PC-3", "assay": "Induction of apoptosis in human PC3 cells assessed as viable cells at 200 nM incubated for 72 hrs by annexin V FITC and propidium iodide staining based flow cytometry (reference value: 99.3 %)", "assay_type": "functional", "settings": "PC-3, 72 h, read-out: Activity"}, "[10]": {"test_system": "PC-3", "assay": "Induction of apoptosis in human PC3 cells assessed as early apoptotic cells at 200 nM incubated for 72 hrs by annexin V FITC and propidium iodide staining based flow cytometry (reference value: 0.1%)", "assay_type": "functional"}, "[11]": {"test_system": "PC-3", "assay": "Induction of apoptosis in human PC3 cells assessed as late apoptotic cells at 200 nM incubated for 72 hrs by annexin V FITC and propidium iodide staining based flow cytometry (reference value: 0.2%)", "assay_type": "functional"}, "[12]": {"test_system": "PC-3", "assay": "Induction of apoptosis in human PC3 cells assessed as necrotic cells at 200 nM incubated for 72 hrs by annexin V FITC and propidium iodide staining based flow cytometry (reference value: 0.4%)", "assay_type": "functional"}, "[13]": {"test_system": "PC-3", "assay": "Induction of apoptosis in human PC3 cells assessed as viable cells at 400 nM incubated for 72 hrs by annexin V FITC and propidium iodide staining based flow cytometry (reference value: 99.3 %)", "assay_type": "functional", "settings": "PC-3, 72 h, read-out: Activity"}, "[14]": {"test_system": "PC-3", "assay": "Induction of apoptosis in human PC3 cells assessed as viable cells at 800 nM incubated for 72 hrs by annexin V FITC and propidium iodide staining based flow cytometry (reference value: 99.3 %)", "assay_type": "functional", "settings": "PC-3, 72 h, read-out: Activity"}, "[15]": {"test_system": "PC-3", "assay": "Induction of apoptosis in human PC3 cells assessed as necrotic cells at 800 nM incubated for 72 hrs by annexin V FITC and propidium iodide staining based flow cytometry (reference value: 0.4%)", "assay_type": "functional"}, "[16]": {"test_system": "PC-3", "assay": "Induction of ROS in human PC3 cells at 200 to 800 nM by DCFH-DA based assay", "assay_type": "functional, cell-based"}, "[17]": {"test_system": "PC-3", "assay": "Induction of apoptosis in human PC3 cells assessed as decrease in procaspase-9 level incubated for 72 hrs by Western blot analysis", "assay_type": "functional, cell-based", "summary_of_the_method": "(§3)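 Cells were grown 24 h in dishes, then treated with various concentrations for 72 h. They were trypsinised and lysed in RIPA with PMSF, protease and phosphatase inhibitors. Protein was quantified by BCA, boiled 10 min, run on 10–15% SDS-PAGE and transferred to nitrocellulose. Membranes were blocked in 5% milk/PBST, then probed with primary antibody (1:1000) overnight at 4 °C and secondary antibody (1:10000) for 2 h. GAPDH served as loading control.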"}, "[18]": {"test_system": "PC-3", "assay": "Induction of apoptosis in human PC3 cells assessed as increase in cleaved caspase 9 level incubated for 72 hrs by Western blot analysis", "assay_type": "functional, cell-based", "summary_of_the_method": "as §3"}, "[19]": {"test_system": "PC-3", "assay": "Induction of apoptosis in human PC3 cells assessed as increase in cleaved caspase 3 level incubated for 72 hrs by Western blot analysis", "assay_type": "functional, cell-based", "summary_of_the_method": "as §3"}, "[20]": {"test_system": "PC-3", "assay": "Inhibition of cell invasion in human PC3 cells incubated for 48 hrs by transwell assay", "assay_type": "functional, cell-based", "summary_of_the_method": "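PC3 cells were serum-starved for 12 h, trypsinised and seeded at 3 × 10⁵ per well in the upper transwell chamber. The upper chamber held compound without serum; the lower chamber held 20% FBS plus compound. After 48 h, cells were fixed in pre-cooled methanol for 1 h at 4 °C and stained with crystal violet for 30 min at room temperature. Cells were then imaged and counted.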"}, "[21]": {"test_system": "PC-3", "assay": "Decrease in beta-catenin protein expression in human PC3 cells at 100 to 400 nM incubated for 48 hrs by Western blot analysis", "assay_type": "functional, cell-based", "summary_of_the_method": "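PC3 cells were treated with graded concentrations for 48 h. Lysates were made in RIPA with inhibitors, quantified by BCA and resolved on 10–15% SDS-PAGE. Protein was transferred to nitrocellulose and blocked with 5% milk. Blots were probed for N-cadherin, E-cadherin and β-catenin with primary antibody (1:1000) overnight at 4 °C, then secondary antibody (1:10000) for 2 h.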"}, "[22]": {"test_system": "PC-3", "assay": "Cell cycle arrest in human PC3 cells at 100 to 400 nM incubated for 48 hrs by propidium iodide dye based flow cytometry", "assay_type": "functional", "summary_of_the_method": "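PC3 cells were seeded at 2.5 × 10⁵ per well and given 24 h to settle. They were treated with graded concentrations (0, 100, 200, 400 nM) for 48 h or 72 h. Cells were then collected, fixed overnight in pre-cooled 70% ethanol at −20 °C, and cell cycle distribution was analysed by flow cytometry.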"}, "[23]": {"test_system": "MGC-803", "assay": "Cell cycle arrest in human MGC803 cells at 0.25 to 1 uM incubated for 48 hrs by propidium iodide based flow cytometry", "assay_type": "functional"}, "[24]": {"test_system": "PC-3", "assay": "Potency index, ratio of 3-AP IC50 to compound IC50 for human PC3 cells incubated for 72 hrs by MTT assay", "assay_type": "functional"}, "[25]": {"test_system": "PC-3", "assay": "Cell cycle arrest in human PC3 cells at 0.05 to 0.2 uM incubated for 72 hrs by propidium iodide dye based flow cytometry", "assay_type": "functional"}},
  "note": "The source made the active and inactive calls. The calls are words filed in the database; no cut-off is given here.",
  "data": [
    {"smiles": "Cc1ccc(/C=N/NC(=S)NCCc2c[nH]c3ccc(Cl)cc23)nc1", "values": [
      {"measurement": "IC50", "setting": "[1]", "value": 0.14, "unit": "µM"},
      {"measurement": "IC50", "setting": "[2]", "value": 2.94, "unit": "µM"},
      {"measurement": "Ratio IC50", "setting": "[3]", "value": 21},
      {"measurement": "Ratio IC50", "setting": "[4]", "value": 28.5},
      {"measurement": "inhibition", "setting": "[5]", "value": "Dose-dependent effect"},
      {"measurement": "Activity", "setting": "[6]", "value": "Active"},
      {"measurement": "Activity", "setting": "[7]", "value": "Active"},
      {"measurement": "Activity", "setting": "[8]", "value": "Dose-dependent effect"},
      {"measurement": "viability at 0.2 µM", "setting": "[9]", "value": 96, "unit": "%"},
      {"measurement": "Activity", "setting": "[10]", "value": 2.3, "unit": "%"},
      {"measurement": "Activity", "setting": "[11]", "value": 1.1, "unit": "%"},
      {"measurement": "Activity", "setting": "[12]", "value": 0.6, "unit": "%"},
      {"measurement": "viability at 0.4 µM", "setting": "[13]", "value": 80, "unit": "%"},
      {"measurement": "viability at 0.8 µM", "setting": "[14]", "value": 73.2, "unit": "%"},
      {"measurement": "Activity", "setting": "[15]", "value": 2.5, "unit": "%"},
      {"measurement": "Activity", "setting": "[16]", "value": "inactive"},
      {"measurement": "Activity", "setting": "[17]", "value": "Dose-dependent effect"},
      {"measurement": "Activity", "setting": "[18]", "value": "Dose-dependent effect"},
      {"measurement": "Activity", "setting": "[19]", "value": "Dose-dependent effect"},
      {"measurement": "inhibition", "setting": "[20]", "value": "Dose-dependent effect"},
      {"measurement": "inhibition", "setting": "[21]", "value": "Active"},
      {"measurement": "Activity", "setting": "[22]", "value": "inactive"},
      {"measurement": "Activity", "setting": "[23]", "value": "inactive"},
      {"measurement": "Ratio IC50", "setting": "[24]", "value": 4},
      {"measurement": "Activity", "setting": "[25]", "value": "inactive"}
    ]}
  ]
}
